Source: ChEMBL document CHEMBL2380229, “Design, synthesis, cytotoxic evaluation and tubulin inhibitory activity of 4-aryl-5-(3,4,5-trimethoxyphenyl)-2-alkylthio-1H-imidazole derivatives” (Bioorg Med Chem, 2013)
The source made the active and inactive calls. The rule behind the calls is not given here.

Assays:
NIH3T3 [1] = test: Cytotoxicity against mouse NIH/3T3 cells assessed as growth inhibition after 48 hrs by MTT assay; format: functional, cell-based; settings: NIH3T3, 48 h
Method in brief: (§1)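 MTT assay. Cells seeded at 8000–10,000 viable cells per well and allowed 24 h before a 48 h compound exposure. MTT (5 mg/mL solution) added for a further 4 h, then formazan dissolved in DMSO. Absorbance read at 550 nm against a 690 nm reference. Two independent experiments in triplicate. IC50 by nonlinear regression, mean ± SD.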

HT-29 = test: Cytotoxicity against human HT-29 cells assessed as growth inhibition after 48 hrs by MTT assay; format: functional, cell-based; settings: HT-29, 48 h; method in brief: as §1
AGS = test: Cytotoxicity against human AGS cells assessed as growth inhibition after 48 hrs by MTT assay; format: functional, cell-based; method in brief: as §1
MCF7 = test: Cytotoxicity against human MCF7 cells assessed as growth inhibition after 48 hrs by MTT assay; format: functional, cell-based; settings: MCF7, 48 h; method in brief: as §1
Ovis aries [2] = species on record: Ovis aries; test: Inhibition of sheep brain microtubule polymerization at 2 uM after 15 mins by UV-vis spectrophotometric analysis
Method in brief: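 Purified microtubule protein preincubated 15 min with compound in PEM buffer (100 mM PIPES pH 6.9, 1 mM MgSO₄, 1 mM EGTA), then cooled to 0 °C. GTP added (1 mM final), and assembly started by warming from 0 to 37 °C. Polymerization followed as absorbance change at 350 nm.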

Ovis aries [3] = species on record: Ovis aries; test: Inhibition of sheep brain microtubule polymerization at 5 uM after 15 mins by UV-vis spectrophotometric analysis
Method in brief: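 Purified tubulin (12 µM) in PEM buffer (100 mM PIPES pH 6.9, 1 mM MgSO4, 1 mM EGTA) preincubated 15 min with compound (5 µM final), then cooled to 0 °C. GTP added to 1 mM final. Assembly started by warming from 0 to 37 °C and followed by absorbance at 350 nm. Positive control at 2 µM final.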

NIH3T3 [4] = test: Cell cycle arrest in mouse NIH/3T3 cells assessed as accumulation at S phase at 0.10 uM after 24 hrs by propidium iodide staining-based FACS flow cytometric analysis (reference value: 24.39%); format: functional
NIH3T3 [5] = test: Cell cycle arrest in mouse NIH/3T3 cells assessed as accumulation at G2/M phase at 0.10 uM after 24 hrs by propidium iodide staining-based FACS flow cytometric analysis (reference value: 35.70%); format: functional
NIH3T3 [6] = test: Cell cycle arrest in mouse NIH/3T3 cells assessed as accumulation at G0/G1 phase at 0.10 uM after 24 hrs by propidium iodide staining-based FACS flow cytometric analysis (reference value: 39.91%); format: functional

microtubule polymerization inhibition (active/inactive call) (Ovis aries [3])	Structure (SMILES)	IC50 (NIH3T3 [1])	IC50 (HT-29)	IC50 (AGS)	IC50 (MCF7)	inhibition (Ovis aries [2])	Activity (NIH3T3 [4])	Activity (NIH3T3 [5])	Activity (NIH3T3 [6])
–	CCSc1nc(-c2cc(OC)c(OC)c(OC)c2)c(-c2cc(OC)c(OC)c(OC)c2)[nH]1	> 50 µM	> 50 µM	–	–	–	–	–	–
–	CCSc1nc(-c2cc(OC)c(OC)c(OC)c2)c(-c2ccccc2OC)[nH]1	36.2 µM	18.6 µM	40.7 µM	11 µM	–	–	–	–
–	COc1ccc(/C=C\c2cc(OC)c(OC)c(OC)c2)cc1O [COMBRETASTATIN A4]	0.02 µM	0.18 µM	0.04 µM	0.4 µM	Active	–	–	–
–	CCSc1nc(-c2cc(OC)c(OC)c(OC)c2)c(-c2cccc(OC)c2OC)[nH]1	27.2 µM	36.7 µM	39 µM	22.9 µM	–	–	–	–
–	CCSc1nc(-c2cc(OC)c(OC)c(OC)c2)c(-c2ccc(OC)cc2OC)[nH]1	7.25 µM	6.56 µM	18.6 µM	3.55 µM	–	–	–	–
–	COc1ccc(-c2[nH]c(SC)nc2-c2cc(OC)c(OC)c(OC)c2)c(OC)c1	11.9 µM	18.6 µM	23.2 µM	4.15 µM	–	–	–	–
–	COc1ccc(-c2nc(SC)[nH]c2-c2ccc(OC)c(OC)c2)cc1OC	35.8 µM	24.1 µM	34.8 µM	17.2 µM	–	–	–	–
Active	CCSc1nc(-c2cc(OC)c(OC)c(OC)c2)c(-c2ccc(OC)c(OC)c2)[nH]1	14.1 µM	21 µM	37.2 µM	13.2 µM	–	–	–	–
–	COc1ccccc1-c1[nH]c(SC)nc1-c1cc(OC)c(OC)c(OC)c1	38.7 µM	21.7 µM	48.4 µM	12.2 µM	–	–	–	–
–	COc1cc(-c2nc(SC)[nH]c2-c2cccc(OC)c2OC)cc(OC)c1OC	30.2 µM	27.5 µM	35.3 µM	18.1 µM	–	–	–	–
Active	CCSc1nc(-c2cc(OC)c(OC)c(OC)c2)c(-c2ccc(OC)cc2)[nH]1	0.26 µM	0.36 µM	0.07 µM	0.75 µM	–	–	–	–
–	CCSc1nc(-c2ccc(OC)c(OC)c2)c(-c2ccc(OC)c(OC)c2)[nH]1	27.6 µM	21.2 µM	33.6 µM	15.1 µM	–	–	–	–
Active	COc1ccc(-c2[nH]c(SC)nc2-c2cc(OC)c(OC)c(OC)c2)cc1OC	6.01 µM	4.82 µM	10.6 µM	4.04 µM	–	–	–	–
Active	COc1ccc(-c2[nH]c(SC)nc2-c2cc(OC)c(OC)c(OC)c2)cc1	0.06 µM	0.25 µM	0.06 µM	0.52 µM	–	7.07%	91.93%	1.01%
–	COc1cc(-c2nc(SC)[nH]c2-c2cc(OC)c(OC)c(OC)c2)cc(OC)c1OC	> 50 µM	> 50 µM	–	–	–	–	–	–
